The results in this text go back to ChEMBL document CHEMBL1143672, “Synthesis and pharmacology of site-specific cocaine abuse treatment agents: restricted rotation analogues of methylphenidate” (J Med Chem, 2007).

Experiment [1] addresses Monoamine transporters; Norepininephrine & dopamine (Rattus norvegicus) (UniProt P23977+Q9WTR4). As to the kind of experiment: Selectivity for rat DAT over rat NET. The format is protein assay.
Experiment [2] concerns the target Sodium-dependent serotonin transporter (Rattus norvegicus, UniProt P31652). Kind of experiment: Displacement of [3H]citalopram from 5HTT in Sprague-Dawley rat cerebrum. In outline:
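Rat cortical P2 fraction in 25 mM sodium phosphate, pH 7.7 at 0 °C; 2 nM [3H]citalopram, 3 h at 0 °C; filtration. Nonspecific binding with 1 µM clomipramine. Compounds in water, dilute DMSO or methanol (≤0.3% solvent). Data corrected for filter binding; IC50 by nonlinear regression, Ki by Cheng-Prusoff.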

Experiment [3] concerns the target Monoamine transporters; Norepinephrine & serotonin (Rattus norvegicus) (UniProt P31652+Q9WTR4). Kind of experiment: Selectivity for rat NET over rat 5HTT. The format is protein assay.
The target of experiment [4] is Monoamine transporters; serotonin & dopamine (Rattus norvegicus) (UniProt P31652+P23977). As to the kind of experiment: Selectivity for rat DAT over rat 5HTT. The format is protein assay.
Monoamine transporters; serotonin & dopamine (Rattus norvegicus), sequence (P23977 whole entry, looked up): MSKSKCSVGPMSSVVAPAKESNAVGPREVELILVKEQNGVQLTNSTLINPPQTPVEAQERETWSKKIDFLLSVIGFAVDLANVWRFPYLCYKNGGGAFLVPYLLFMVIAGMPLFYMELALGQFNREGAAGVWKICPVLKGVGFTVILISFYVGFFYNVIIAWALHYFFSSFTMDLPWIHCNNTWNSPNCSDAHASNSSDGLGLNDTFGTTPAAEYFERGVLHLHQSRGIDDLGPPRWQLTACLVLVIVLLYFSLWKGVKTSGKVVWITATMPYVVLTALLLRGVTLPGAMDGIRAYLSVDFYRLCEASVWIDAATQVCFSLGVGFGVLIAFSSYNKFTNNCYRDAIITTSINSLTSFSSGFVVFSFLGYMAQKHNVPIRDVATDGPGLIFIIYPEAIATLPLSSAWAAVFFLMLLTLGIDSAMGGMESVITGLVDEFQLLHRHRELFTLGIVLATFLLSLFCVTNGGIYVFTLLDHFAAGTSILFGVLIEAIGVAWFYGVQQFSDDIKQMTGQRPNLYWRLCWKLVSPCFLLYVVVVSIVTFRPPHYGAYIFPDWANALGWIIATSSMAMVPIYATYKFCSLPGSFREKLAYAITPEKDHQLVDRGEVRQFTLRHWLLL
Monoamine transporters; serotonin & dopamine (Rattus norvegicus), sequence (P31652 whole entry, looked up): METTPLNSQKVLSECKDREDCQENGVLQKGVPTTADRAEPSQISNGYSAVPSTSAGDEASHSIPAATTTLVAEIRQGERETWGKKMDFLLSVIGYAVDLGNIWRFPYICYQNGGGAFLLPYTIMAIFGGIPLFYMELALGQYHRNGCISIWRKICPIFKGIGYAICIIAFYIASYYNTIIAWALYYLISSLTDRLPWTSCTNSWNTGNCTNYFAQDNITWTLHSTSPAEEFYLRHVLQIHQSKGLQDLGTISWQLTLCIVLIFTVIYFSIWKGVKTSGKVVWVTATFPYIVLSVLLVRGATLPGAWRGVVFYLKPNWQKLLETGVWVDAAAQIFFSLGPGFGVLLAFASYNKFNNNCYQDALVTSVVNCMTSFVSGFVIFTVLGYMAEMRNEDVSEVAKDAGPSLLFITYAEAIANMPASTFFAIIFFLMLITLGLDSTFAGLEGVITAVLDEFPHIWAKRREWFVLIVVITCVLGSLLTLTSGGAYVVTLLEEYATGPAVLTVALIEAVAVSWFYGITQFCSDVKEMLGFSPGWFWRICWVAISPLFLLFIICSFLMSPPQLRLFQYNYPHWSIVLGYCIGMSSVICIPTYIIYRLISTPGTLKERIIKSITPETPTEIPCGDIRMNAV
The target in experiment [5] is T1, Sodium-dependent dopamine transporter (Rattus norvegicus, UniProt P23977). As to the kind of experiment: Displacement of [3H]WIN-35428 from DAT in Sprague-Dawley rat striatum.
T1 sequence (P23977 whole entry): as the sequence (P23977 whole entry, looked up) above
Experiment [6] deals with Norepinephrine transporter (Rattus norvegicus, UniProt Q9WTR4). As to the kind of experiment: Displacement of [3H]nisoxetine from NET in Sprague-Dawley rat cortical tissue. On the technique in general: In a radioligand displacement assay an active substance lowers the binding of a labelled ligand.
Norepinephrine transporter, sequence (Q9WTR4 whole entry): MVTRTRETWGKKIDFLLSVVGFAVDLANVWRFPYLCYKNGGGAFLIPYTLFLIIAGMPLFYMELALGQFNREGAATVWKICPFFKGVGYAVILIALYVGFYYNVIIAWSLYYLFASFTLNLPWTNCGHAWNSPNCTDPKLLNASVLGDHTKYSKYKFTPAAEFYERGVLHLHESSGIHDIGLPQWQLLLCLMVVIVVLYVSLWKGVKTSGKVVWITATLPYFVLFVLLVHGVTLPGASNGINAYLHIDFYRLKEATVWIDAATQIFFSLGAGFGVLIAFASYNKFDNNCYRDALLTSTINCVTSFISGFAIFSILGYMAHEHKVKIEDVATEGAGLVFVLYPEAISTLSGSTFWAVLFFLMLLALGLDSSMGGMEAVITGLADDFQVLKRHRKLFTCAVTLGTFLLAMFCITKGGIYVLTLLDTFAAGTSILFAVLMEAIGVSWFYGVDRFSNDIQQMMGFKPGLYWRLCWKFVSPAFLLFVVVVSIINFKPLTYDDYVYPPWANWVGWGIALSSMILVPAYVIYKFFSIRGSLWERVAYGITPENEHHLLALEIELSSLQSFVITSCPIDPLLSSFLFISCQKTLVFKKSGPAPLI
Experiment [7] deals with T1, Sodium-dependent dopamine transporter. Kind of experiment: Inhibition of [3H]DA uptake at DAT in Sprague-Dawley rat striatum. In outline:
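Uptake of [3H]dopamine into the S1 fraction of rat striatal homogenate; IC50 from curves fit by nonlinear regression.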

For experiment [8], the target named is Sodium-dependent serotonin transporter (Rattus norvegicus) (UniProt P31652). Kind of experiment: Displacement of [3H]citalopram from 5HTT in Sprague-Dawley rat cerebrum at 10 uM.
Sodium-dependent serotonin transporter (Rattus norvegicus), sequence (P31652 whole entry): as the sequence (P31652 whole entry, looked up) above
Experiment [9] addresses Norepinephrine transporter (Rattus norvegicus) (UniProt Q9WTR4). As to the kind of experiment: Displacement of [3H]nisoxetine from NET in Sprague-Dawley rat cortical tissue at 5 uM.

The structures appear in SMILES notation. Where a name gives a salt, the structure may show the parent alone. A value given as a limit tells only on which side of the number the result lay.

Norepinephrine transporter (Rattus norvegicus), sequence (Q9WTR4 as listed by the source): as the sequence (Q9WTR4 whole entry) above
Sodium-dependent serotonin transporter, sequence (P31652 whole entry): as the sequence (P31652 whole entry, looked up) above

Turning to `CC[C@H]1CCN2CCCC[C@@H]2[C@H]1c1ccc(Cl)c(Cl)c1`, the results for the Selectivity ratio in experiment [1], in [3] and in [4] were 24, 2 and 48, respectively. For the same molecule, the inhibition constant (Ki) in experiment [2] came out at 199 nM; in [5], 4.12 nM; in [6] it was 98.8 nM.

Regarding `Clc1ccc([C@@H]2CCCN3CCCC[C@H]23)cc1Cl` (relative stereo), inhibition in [7] was half-maximal at 87.6 nM (IC50). Further, the Selectivity ratio in experiment [1] was 4.6; in [3] it was 0.64; in experiment [4], 3. In addition, the Ki in [2] turned out to be 102 nM; in experiment [5] it was 34.6 nM; in experiment [6] it was 160 nM.

In the case of `COC(=O)[C@@H](c1ccc(Cl)c(Cl)c1)[C@H]1CCCCN1` (relative stereo), half-maximal inhibition in [7] (IC50) required 317 nM. In addition, the Ki in experiment [2] was 2570 nM; in experiment [5], 363 nM. The Selectivity ratio in experiment [4] came out at 7.1.

Turning to `O=C1CCN2CCCC[C@@H]2[C@H]1c1ccc(Cl)c(Cl)c1` (relative stereo), the inhibition in experiment [8] is 54%. Further, the Selectivity ratio amounted to 20 in experiment [1], 36 in experiment [3] and 710 in experiment [4]. Besides, the Ki stood at 14 nM in experiment [5] and 280 nM in experiment [6].

In the case of `CC[C@@H]1CCN2CCCC[C@@H]2[C@H]1c1ccc(Cl)c(Cl)c1`, the figures for the Selectivity ratio in [1], in [3] and in [4] were 30, 2.8 and 83, respectively. In addition, the Ki in experiment [2] was found to be 286 nM; in experiment [5], 3.44 nM; in experiment [6], 102 nM.

`CCN1CCCC[C@@H]1[C@H](CO)c1ccccc1` (relative stereo) displayed an inhibition in [8] of 16.2%. Moreover, the IC50 in [7] stood at 10400 nM. Besides, the Selectivity ratio in experiment [4] was > 4.8. Further, the Ki in experiment [5] is 2100 nM.

As for `CC[C@@]1(O)CCN2CCCC[C@@H]2[C@H]1c1ccccc1`, in experiment [8], the inhibition came to 19%. Moreover, the Selectivity ratio was 8.69 in [1], > 6.6 in [3] and > 57 in experiment [4]. Also, the Ki in [5] amounted to 175 nM; in [6], 1520 nM.

`O[C@H]1CCN2CCCC[C@@H]2[C@H]1c1ccccc1`: the inhibition in experiment [8] worked out at 12%. Moreover, half-maximal inhibition in [7] (IC50) required 680 nM. Besides, the Selectivity ratio is 3.3 in experiment [1], > 28 in experiment [3] and > 93 in experiment [4]. Moreover, the Ki was determined as 108 nM in experiment [5] and 351 nM in experiment [6].

Regarding `CO[C@@H]1CCN2CCCC[C@@H]2[C@H]1c1ccccc1`, the inhibition in experiment [8] is 14%; in experiment [9], 64%. The molecule further returned a 50% inhibitory concentration (IC50) in experiment [7] of 1850 nM. For the same molecule, the Selectivity ratio in [1] is 3.6; in experiment [3] it was > 4.9; in experiment [4], > 18. For the same molecule, the Ki in experiment [5] worked out at 570 nM; in [6] it was 2040 nM.

Take `COC(=O)[C@H](c1ccccc1)[C@H]1CCCCN1` [DEXMETHYLPHENIDATE HYDROCHLORIDE]: the inhibition in [8] turned out to be 14%. For the same molecule, the inhibition constant (Ki) in [6] turned out to be 270 nM.

As to `COC(=O)[C@H](c1ccc(Cl)c(Cl)c1)[C@H]1CCCCN1`, the IC50 in [7] is 7 nM. The results for the Ki in [2] and in [5] were 667 nM and 4.76 nM, respectively. For the same molecule, in experiment [4], the Selectivity ratio was determined as 140.

For the molecule `O[C@H]1CCN2CCCC[C@@H]2[C@H]1c1ccc(Cl)c(Cl)c1`, the Selectivity ratio in experiment [1] is 11; in experiment [3] it was 6; in [4], 68. Besides, the inhibitory constant (Ki) turned out to be 168 nM in experiment [2], 2.46 nM in experiment [5] and 27.9 nM in [6].

With `CO[C@H]1CCN2CCCC[C@@H]2[C@H]1c1ccccc1`, the inhibition in experiment [8] was found to be 73%. Moreover, the IC50 in experiment [7] came to 61 nM. The Selectivity ratio in experiment [1] came out at 5.9; in [3], 32; in experiment [4] it was 190. The figures for the Ki in experiment [2], in experiment [5] and in experiment [6] were 2070 nM, 10.8 nM and 63.7 nM, respectively.

Regarding `O=C1CCN2CCCC[C@@H]2[C@H]1c1ccccc1` (relative stereo), the inhibition turned out to be 5% in [8] and 52% in [9]. Further, half-maximal inhibition in experiment [7] (IC50) was put at 12400 nM. For the same molecule, the Selectivity ratio in experiment [1] is 4.4; in experiment [3] it was > 2.5; in [4] it was > 11. Further, the Ki in experiment [5] amounted to 908 nM; in experiment [6], 4030 nM.

With `C[C@H]1C[C@H](c2ccccc2)[C@H]2CCCCN2C1`, half-maximal inhibition in experiment [7] (IC50) required 368 nM. The Selectivity ratio in [1] was found to be 3.9; in experiment [3] it was 0.62; in experiment [4], 2.4. The values for the Ki in experiment [2], in [5] and in experiment [6] were 427 nM, 178 nM and 694 nM, respectively.

Regarding `O[C@@H]1CCN2CCCC[C@@H]2[C@H]1c1ccccc1`, the inhibition in experiment [8] was found to be 1%; in experiment [9] it was 23.7%. Besides, half-maximal inhibition in [7] (IC50) was put at 10700 nM. Moreover, the Selectivity ratio was > 0.8 in experiment [1] and > 1.6 in experiment [4]. Also, the Ki in experiment [5] is 6250 nM.

Consider `O=C1CC[C@H](c2ccccc2)[C@H]2CCCCN12`, for which the inhibition in experiment [9] was found to be 11%. For the same molecule, the IC50 in experiment [7] came to 8490 nM. Further, the Selectivity ratio is > 0.76 in experiment [1], < 0.7 in [3] and 0.54 in [4]. For the same molecule, the Ki in experiment [2] came out at 3550 nM.

`OC[C@H](c1ccc(Cl)c(Cl)c1)[C@H]1CCCCN1` (relative stereo) showed an inhibition in experiment [8] of 94.6%. In experiment [7], this molecule yielded a half-maximal inhibitory concentration (IC50) of 22.5 nM. In addition, the Ki is 276 nM in experiment [2] and 3.91 nM in [5]. The Selectivity ratio in [4] was 71.

`CC[C@@H]1CCN2CCCC[C@@H]2[C@H]1c1ccccc1` came in with an inhibition in [8] of 80%. In addition, the Selectivity ratio in experiment [1] stood at 15; in experiment [3], 5.8; in experiment [4], 87. Further, the Ki in experiment [2] is 2390 nM; in experiment [5], 27.6 nM; in experiment [6], 411 nM.

`c1ccc([C@H]2CCCN3CCCC[C@H]23)cc1` (relative stereo): the IC50 in experiment [7] is 244 nM. For the same molecule, the Selectivity ratio in [1] was found to be 1.8; in experiment [3], 37; in experiment [4] it was 67. Moreover, the Ki amounted to 5140 nM in experiment [2], 76.2 nM in experiment [5] and 138 nM in experiment [6].

For `O[C@@H]1CCN2CCCC[C@@H]2[C@H]1c1ccc(Cl)c(Cl)c1`, the Selectivity ratio was determined as 10 in experiment [1], 5.6 in experiment [3] and 57 in experiment [4]. The Ki in experiment [2] came out at 2050 nM; in experiment [5], 35.7 nM; in experiment [6] it was 367 nM.

For the molecule `C[C@@H]1C[C@H](c2ccccc2)[C@H]2CCCCN2C1`, the midpoint of inhibition in experiment [7], the IC50, lay at 248 nM. Also, the figures for the Selectivity ratio in experiment [1], in [3] and in experiment [4] were 0.64, 3.2 and 2, respectively. The Ki came out at 243 nM in [2], 119 nM in [5] and 76 nM in experiment [6].

For `COC[C@H](c1ccccc1)[C@H]1CCCCN1` (relative stereo), the inhibition in experiment [8] amounted to 47.8%. The molecule also gave a half-maximal inhibitory concentration (IC50) in experiment [7] of 281 nM. The Selectivity ratio in experiment [4] is 110. This molecule displayed a Ki in experiment [5] of 89.9 nM.

For the molecule `CC[C@H]1CCN2CCCC[C@@H]2[C@H]1c1ccccc1`, the inhibition in experiment [8] was determined as 86%. Also, the figures for the Selectivity ratio in [1], in experiment [3] and in experiment [4] were 11, 58 and 640, respectively. The Ki in experiment [2] was 3550 nM; in experiment [5] it was 5.51 nM; in [6], 60.8 nM.

On to `COC(=O)[C@H](c1ccccc1Cl)[C@H]1CCCCN1`, for which the inhibition in experiment [8] is 22.2%. Besides, the IC50 in experiment [7] came out at 2660 nM. For the same molecule, the Selectivity ratio in experiment [4] is > 5.7. In addition, the Ki in experiment [5] came to 1740 nM.

`c1ccc(C2CCCNC2)cc1` (configuration not stated): in experiment [8], the inhibition was 53%. Besides, the IC50 in [7] stood at 1060 nM. In addition, the Selectivity ratio in experiment [1] is 0.12; in [3] it was 19; in experiment [4], 2.2. The Ki in [5] stood at 4560 nM; in [6] it was 534 nM.

In experiment [8], `OC[C@H](c1ccccc1)[C@H]1CCCCN1` (relative stereo) displayed an inhibition of 31%. Half-maximal inhibition in [7] (IC50) required 1520 nM. Further, the Selectivity ratio in [4] was > 25. This molecule also registered a Ki in experiment [5] of 406 nM.

Take `CCN1CCCC[C@@H]1[C@H](C)c1ccccc1` (relative stereo): the inhibition in experiment [8] was found to be 11%; in experiment [9], 8.3%. The IC50 in experiment [7] was determined as 7960 nM. Moreover, the Selectivity ratio was > 0.66 in [1] and > 1.3 in experiment [4]. This molecule came in with a Ki in experiment [5] of 7610 nM.

With `Clc1ccc([C@H]2CCCN3CCCC[C@H]23)cc1Cl` (relative stereo), in experiment [7], it took 11 nM to reach half-maximal inhibition (IC50). Moreover, the Selectivity ratio in experiment [1] was 8.4; in experiment [3], 4.3; in [4], 36. Further, the values for the Ki in experiment [2], in [5] and in experiment [6] were 121 nM, 3.39 nM and 28.4 nM, respectively.

The Ki is a dissociation constant, usually derived from enzyme kinetics or from competition with a known ligand. Lower therefore signals higher affinity. The IC50 is the concentration at which inhibition is half-maximal. In general, inhibition refers to the percentage by which the read-out fell short of the control.
